Active and inactive are the calls of the source. The calls are words filed in the database; no cut-off is given here.
What was measured:
Plasmodium berghei [1] = assay: Antimalarial activity against Plasmodium berghei ANKA infected in specific pathogen-free C57BL/6 mouse assessed as mouse survival at 25 to 50 mg/kg, ip administered at 72 hrs post-infection by rapid staining-based microscopic analysis
Plasmodium falciparum [2] = assay: Induction of morphological changes in synchronized ring stage Plasmodium falciparum W2 infected in human erythrocytes assessed as swollen food vacuoles with accumulated hemoglobin at 300 nM measured after 36 hrs by Giemsa staining-based photomicrographic method; format: functional, organism-based
Procedure, shortened: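 Synchronized W2 P. falciparum cultures exposed from ring stage for 36 h to compound (4.5–10,000 nM range), with E-64 and 0.1% DMSO controls; thin smears methanol-fixed, Giemsa-stained and photographed.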

Plasmodium falciparum [3] = assay: Antimalarial activity against synchronized ring stage CQ-sensitive Plasmodium falciparum 3D7 infected in human erythrocytes incubated for 24 hrs followed by compound washout and subsequent compound addition and measured after 48 hrs by YOYO-1 probe-based flow cytometry; format: functional, organism-based
Falcipain 2 = target: T1, Falcipain 2 (Plasmodium falciparum, UniProt Q9N6S8); assay: Inhibition of Plasmodium falciparum N-terminal His6-tagged falcipain-2 (35 residues) expressed in Escherichia coli M15 pREP4 using Z-Lue-Arg-AMC as substrate measured after 30 mins by spectrofluorometric method
T1 sequence (Q9N6S8 whole entry): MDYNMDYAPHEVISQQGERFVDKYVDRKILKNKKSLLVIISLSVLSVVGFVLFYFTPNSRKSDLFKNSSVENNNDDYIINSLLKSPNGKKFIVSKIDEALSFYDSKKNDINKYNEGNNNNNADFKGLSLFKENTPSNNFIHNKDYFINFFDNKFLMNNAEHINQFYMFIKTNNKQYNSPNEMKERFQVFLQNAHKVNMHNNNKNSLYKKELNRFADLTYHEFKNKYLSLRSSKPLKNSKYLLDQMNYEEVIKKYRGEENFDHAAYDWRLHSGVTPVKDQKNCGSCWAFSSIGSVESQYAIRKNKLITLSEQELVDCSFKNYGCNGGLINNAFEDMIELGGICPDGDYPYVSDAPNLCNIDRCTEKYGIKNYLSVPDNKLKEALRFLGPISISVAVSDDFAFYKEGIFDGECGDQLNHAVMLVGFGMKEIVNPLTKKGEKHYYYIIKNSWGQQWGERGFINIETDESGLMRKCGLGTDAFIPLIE
Procedure, shortened: (§1)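 Recombinant heterologously expressed FP2 or FP3; inhibition measured by continuous kinetic cleavage of fluorogenic substrate Z-Leu-Arg-AMC.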

Plasmodium berghei [4] = assay: Antimalarial activity against Plasmodium berghei ANKA infected in specific pathogen-free C57BL/6 mouse assessed as reduction in parasitemia at 50 mg/kg, ip administered once daily for 4 days measured up to 35 days post-infection by rapid staining-based microscopic analysis; format: functional, organism-based
Procedure, shortened: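 Established-infection model: female C57BL/6 mice inoculated i.p. with 10^6 PbA-parasitized red cells; compound in DMSO diluted in saline given i.p. at 50 mg/kg on days 4, 5, 6 and 7 post-infection, chloroquine 50 mg/kg as comparator, vehicle controls; 7 mice per group. Tail-vein smears, % parasitemia by microscopy, mean ± SEM; survival recorded.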

[5] = Drug metabolism in mouse liver microsomes assessed as N,N-bis-demethylation at 10 uM measured after 60 mins in presence of NADPH-generating system by UPLC-MS analysis; format: ADME, Microsome; details: 1 h
Plasmodium falciparum [6] = assay: Antimalarial activity against synchronized ring stage CQ-resistant Plasmodium falciparum W2 infected in human erythrocytes incubated for 24 hrs followed by compound washout and subsequent compound addition and measured after 48 hrs by YOYO-1 probe-based flow cytometry; format: functional, organism-based
[7] = Intrinsic clearance in mouse liver microsomes assessed per mg protein at 1 uM measured after 60 mins in presence of NADPH-generating system by UPLC-MS analysis; format: ADME, Microsome; details: read-out: CLH
[8] = Half life in Swiss mouse plasma at 1 ug/ml by UPLC-MS analysis; format: ADME, cell-free
Procedure, shortened: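 Fresh whole blood from non-fasted male Swiss outbred mice; plasma separated by centrifugation. Compound spiked to 1 μg/mL final (0.2% DMSO, 0.4% acetonitrile), kept at 37 °C; aliquots taken over 4 h (n=3 per time point), snap-frozen, protein precipitated with acetonitrile, UPLC-MS (ESI+) against matrix calibration standards. Exponential decay fit gives k; half-life = ln(2)/k.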

Plasmodium berghei [9] = assay: Antimalarial activity against Plasmodium berghei ANKA infected in specific pathogen-free C57BL/6 mouse assessed as reduction in parasitemia at […] to 12.5 mg/kg, ip administered at 72 hrs post-infection and measured daily up to 35 days post-infection by rapid staining-based microscopic analysis; format: functional, organism-based
Procedure, shortened: (§2)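 Peters 4-day suppressive test: female C57BL/6 mice, 8–9 weeks old, inoculated i.p. with 10^6 PbA-parasitized red cells in 200 µL Alsever's medium. Compound in DMSO diluted in saline (50, 25, 12.5, 6.25 mg/kg) or vehicle, 200 µL i.p. at 4, 24, 48 and 72 h. Daily tail-vein smears, Rapid Stain, % parasitemia by microscopy; cure = healthy, no parasitemia at day 35; 5 mice/group, mean ± SEM.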

[10] = Drug metabolism in human liver microsomes assessed as N,N-bis-demethylation at 10 uM measured after 60 mins in presence of NADPH-generating system by UPLC-MS analysis; format: ADME, Microsome; details: 1 h
[11] = Half life in Swiss mouse blood at 1 ug/ml by UPLC-MS analysis; format: ADME, tissue-based; details: whole blood
Plasmodium berghei [12] = assay: Antimalarial activity against Plasmodium berghei ANKA infected in specific pathogen-free C57BL/6 mouse assessed as reduction in disease severity at 100 mg/kg, po administered once daily for 4 days measured up to 35 days post-infection by rapid staining-based microscopic analysis; format: functional, organism-based
Procedure, shortened: (§3)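 Female C57BL/6 mice, 8–9 weeks old, inoculated i.p. with 10^6 P. berghei ANKA-parasitized red cells. Compound dissolved in DMSO, diluted in 154 mM NaCl, given by oral gavage at 100 mg/kg on days 4, 5, 6 and 7 post-infection. Tail-vein thin smears stained with Rapid Stain, % parasitemia by microscopy; mice euthanized at signs of severe disease.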

[13] = target: T2, Cysteine protease falcipain-3 (Plasmodium falciparum, UniProt Q9NAW4); assay: Inhibition of Plasmodium falciparum N-terminal His-tagged falcipain-3 (33 residues) expressed in Escherichia coli M15 pREP4 using Z-Leu-Arg-AMC as substrate measured after 30 mins by spectrofluorometric method
T2 sequence (Q9NAW4 whole entry): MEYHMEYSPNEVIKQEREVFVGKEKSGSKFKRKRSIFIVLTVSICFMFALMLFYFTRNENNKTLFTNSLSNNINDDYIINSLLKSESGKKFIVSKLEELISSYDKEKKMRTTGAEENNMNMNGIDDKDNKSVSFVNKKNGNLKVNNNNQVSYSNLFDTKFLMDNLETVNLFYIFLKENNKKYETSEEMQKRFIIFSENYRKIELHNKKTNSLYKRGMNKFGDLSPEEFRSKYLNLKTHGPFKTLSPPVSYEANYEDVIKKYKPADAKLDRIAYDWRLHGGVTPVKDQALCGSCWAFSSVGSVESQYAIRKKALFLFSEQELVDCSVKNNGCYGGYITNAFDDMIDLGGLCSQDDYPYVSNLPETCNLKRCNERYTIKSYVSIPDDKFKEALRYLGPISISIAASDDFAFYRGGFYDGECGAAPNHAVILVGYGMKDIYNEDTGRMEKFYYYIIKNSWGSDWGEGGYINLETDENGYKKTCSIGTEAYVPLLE
Procedure, shortened: as §1

HEK293 = assay: Cytotoxicity against HEK293 cells assessed as reduction in cell viability at 25 uM measured after 18 hrs by alamar blue assay; format: cell-based; details: human, hek293, 18 h
Plasmodium berghei [14] = assay: Antimalarial activity against Plasmodium berghei ANKA infected in specific pathogen-free C57BL/6 mouse assessed as reduction in parasitemia at 100 mg/kg, po administered once daily for 4 days measured up to 35 days post-infection by rapid staining-based microscopic analysis; format: functional, organism-based
Procedure, shortened: as §3

Plasmodium berghei [15] = assay: Antimalarial activity against Plasmodium berghei ANKA infected in specific pathogen-free C57BL/6 mouse assessed as reduction in parasitemia at 12.5 to 50 mg/kg, ip administered at 72 hrs post-infection and measured daily up to 35 days post-infection by rapid staining-based microscopic analysis; format: functional, organism-based
Procedure, shortened: as §2

[16] = Drug metabolism in human liver microsomes assessed as N-demethylation at 10 uM measured after 60 mins in presence of NADPH-generating system by UPLC-MS analysis; format: ADME, Microsome; details: 1 h
[17] = Drug metabolism in mouse liver microsomes assessed as N-demethylation at 10 uM measured after 60 mins in presence of NADPH-generating system by UPLC-MS analysis; format: ADME, Microsome; details: 1 h
Plasmodium berghei [18] = assay: Antimalarial activity against Plasmodium berghei ANKA infected in specific pathogen-free C57BL/6 mouse assessed as reduction in parasitemia at 25 to 50 mg/kg, ip administered at 72 hrs post-infection and measured daily up to 35 days post-infection by rapid staining-based microscopic analysis; format: functional, organism-based
Procedure, shortened: as §2

Compound | Survival (Plasmodium berghei [1]) [days] | Activity (Plasmodium falciparum [2]) | IC50 (Plasmodium falciparum [3]) [nM] | IC50 (Falcipain 2) [nM] | Activity (Plasmodium berghei [4]) | Drug metabolism [5] | IC50 (Plasmodium falciparum [6]) [nM] | microsomal CLint at 1 µM [7] [µL/min/mg] | half-life at 1 ug/ml [8] [min] | Activity (Plasmodium berghei [9]) | Drug metabolism [10] | half-life at 1 ug/ml [11] [min] | Activity (Plasmodium berghei [12]) | IC50 [13] [nM] | Activity (HEK293) | Activity (Plasmodium berghei [14]) | Activity (Plasmodium berghei [15]) | Drug metabolism [16] | Drug metabolism [17] | Activity (Plasmodium berghei [18])
COC1=CC(=O)N(C(=O)/C=C/[C@H](CCc2ccccc2)NC(=O)[C@H](CC(C)C)NC(=O)[C@H](CC(C)C)NC(=O)[C@H](C(C)C)N(C)C)[C@H]1Cc1c[nH]c2ccccc12.O=C(O)C(F)(F)F | >35 | Active | 1 | 33 | Active | Metabolite_Detected | 4 | 787 | 373 | Active | Metabolite_Detected | 273 | Active | 112 | Non-Toxic | Active | – | – | – | –
COC1=CC(=O)N(C(=O)/C=C/[C@H](C)NC(=O)[C@H](CC(C)C)NC(=O)[C@H](CC2CCCCC2)NC(=O)C2CCN(C)CC2)[C@H]1Cc1c[nH]c2ccccc12.O=C(O)C(F)(F)F | – | Active | 26 | 31 | – | – | 28 | – | 126 | – | – | 41 | – | 117 | Non-Toxic | – | Active | Metabolite_Detected | Metabolite_Detected | –
COC1=CC(=O)N(C(=O)/C=C/[C@H](C)NC(=O)[C@H](CC(C)C)NC(=O)[C@H](CC(C)C)NC(=O)C2CCN(C)CC2)[C@H]1Cc1c[nH]c2ccccc12.O=C(O)C(F)(F)F | – | Active | 42 | 29 | – | – | 49 | – | 82 | – | – | 17 | – | 79 | Non-Toxic | – | – | Metabolite_Detected | Metabolite_Detected | Active

Source: ChEMBL document CHEMBL4350969, “Falcipain Inhibitors Based on the Natural Product Gallinamide A Are Potent in Vitro and in Vivo Antimalarials” (J Med Chem, 2019)
